According to ChEMBL document CHEMBL1641468, “Synthesis of modified siRNA bearing C-5 polyamine-substituted pyrimidine nucleoside in their 3'-overhang regions and its RNAi activity” (Bioorg Med Chem Lett, 2011):
Calls of active or inactive are those of the source. The rule behind the calls is not given here.

Tests used:
[1] = molecular target: T1, Hepatocyte nuclear factor 4-alpha (Homo sapiens) (UniProt P41235); assay: Inhibition of HNF4alpha mRNA expression in human HepG2 cells after 24 hrs by real-time RT-PCR
T1 sequence (whole entry): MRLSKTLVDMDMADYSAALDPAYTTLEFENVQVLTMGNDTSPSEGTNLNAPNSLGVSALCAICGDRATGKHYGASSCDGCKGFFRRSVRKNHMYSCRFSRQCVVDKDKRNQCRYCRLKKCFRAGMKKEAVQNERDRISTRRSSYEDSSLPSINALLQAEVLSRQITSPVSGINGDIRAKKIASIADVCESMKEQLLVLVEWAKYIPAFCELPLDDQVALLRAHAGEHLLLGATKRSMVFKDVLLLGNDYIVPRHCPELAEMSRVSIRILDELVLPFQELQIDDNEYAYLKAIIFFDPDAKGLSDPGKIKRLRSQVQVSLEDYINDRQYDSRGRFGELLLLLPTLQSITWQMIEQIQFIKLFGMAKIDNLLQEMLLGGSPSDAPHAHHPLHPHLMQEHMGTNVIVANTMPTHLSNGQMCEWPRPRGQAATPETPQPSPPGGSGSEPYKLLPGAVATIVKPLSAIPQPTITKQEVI

[2] = molecular target: T1, Hepatocyte nuclear factor 4-alpha (Homo sapiens); assay: Inhibition of HNF4alpha mRNA expression in human HepG2 cells after 24 hrs by RT-PCR analysis; type: cell-based; settings: in the assay text read “after 48 hrs” for “after 24 hrs”
In short: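 HepG2 cells were grown in DMEM with 5% FBS at 37 °C and transfected with siRNA using a transfection reagent. After 24 h at 37 °C, the medium was changed to DMEM with 10% FBS and cells were incubated a further 24 h. Total RNA was reverse-transcribed for real-time PCR (40 cycles). HNF4α mRNA was normalized to GAPDH by ΔΔCt and expressed relative to nonsense control siRNA, using the mean Ct of duplicate PCRs from independent cells.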

Row | Activity [1] | Activity [2] | Structure (SMILES)
1 | Active | Active | Cc1cn([C@H]2C[C@H](OP(=O)(O)OC[C@H]3O[C@@H](n4cc(CC(=O)NCCN(CCN)CCN)c(=O)[nH]c4=O)C[C@@H]3O)[C@@H](COP(=O)(O)O[C@H]3[C@@H](O)[C@H](n4ccc(N)nc4=O)O[C@@H]3COP(=O)(O)O[C@H]3[C@@H](O)[C@H](n4ccc(N)nc4=O)O[C@@H]3COP(=O)(O)O[C@@H]3[C@H](O)[C@@H](COP(=O)(O)O[C@H]4[C@@H](O)[C@H](n5ccc(=O)[nH]c5=O)O[C@@H]4COP(=O)(O)O[C@H]4[C@@H](O)[C@H](n5ccc(N)nc5=O)O[C@@H]4COP(=O)(O)O[C@H]4[C@@H](O)[C@H](n5cnc6c(N)ncnc65)O[C@@H]4COP(=O)(O)O[C@H]4[C@@H](O)[C@H](n5ccc(N)nc5=O)O[C@@H]4COP(=O)(O)O[C@@H]4[C@H](O)[C@@H](COP(=O)(O)O[C@H]5[C@@H](O)[C@H](n6ccc(N)nc6=O)O[C@@H]5COP(=O)(O)O[C@H]5[C@@H](O)[C@H](n6cnc7c(N)ncnc76)O[C@@H]5COP(=O)(O)O[C@H]5[C@@H](O)[C@H](n6ccc(N)nc6=O)O[C@@H]5COP(=O)(O)O[C@H]5[C@@H](O)[C@H](n6ccc(N)nc6=O)O[C@@H]5COP(=O)(O)O[C@H]5[C@@H](O)[C@H](n6cnc7c(N)ncnc76)O[C@@H]5COP(=O)(O)O[C@H]5[C@@H](O)[C@H](n6ccc(N)nc6=O)O[C@@H]5COP(=O)(O)O[C@H]5[C@@H](O)[C@H](n6ccc(N)nc6=O)O[C@@H]5COP(=O)(O)O[C@H]5[C@@H](O)[C@H](n6ccc(=O)[nH]c6=O)O[C@@H]5COP(=O)(O)O[C@@H]5[C@H](O)[C@@H](COP(=O)(O)O[C@H]6[C@@H](O)[C@H](n7ccc(=O)[nH]c7=O)O[C@@H]6COP(=O)(O)O[C@H]6[C@@H](O)[C@H](n7ccc(=O)[nH]c7=O)O[C@@H]6COP(=O)(O)O)O[C@H]5n5cnc6c(=O)[nH]c(N)nc65)O[C@H]4n4cnc5c(=O)[nH]c(N)nc54)O[C@H]3n3cnc4c(=O)[nH]c(N)nc43)O2)c(=O)[nH]c1=O
2 | Active | Active | Cc1cn([C@H]2C[C@H](OP(=O)(O)OC[C@H]3O[C@@H](n4cc(C)c(=O)[nH]c4=O)C[C@@H]3O)[C@@H](COP(=O)(O)O[C@H]3[C@@H](O)[C@H](n4ccc(N)nc4=O)O[C@@H]3COP(=O)(O)O[C@H]3[C@@H](O)[C@H](n4ccc(N)nc4=O)O[C@@H]3COP(=O)(O)O[C@@H]3[C@H](O)[C@@H](COP(=O)(O)O[C@H]4[C@@H](O)[C@H](n5ccc(=O)[nH]c5=O)O[C@@H]4COP(=O)(O)O[C@H]4[C@@H](O)[C@H](n5ccc(N)nc5=O)O[C@@H]4COP(=O)(O)O[C@H]4[C@@H](O)[C@H](n5cnc6c(N)ncnc65)O[C@@H]4COP(=O)(O)O[C@H]4[C@@H](O)[C@H](n5ccc(N)nc5=O)O[C@@H]4COP(=O)(O)O[C@@H]4[C@H](O)[C@@H](COP(=O)(O)O[C@H]5[C@@H](O)[C@H](n6ccc(N)nc6=O)O[C@@H]5COP(=O)(O)O[C@H]5[C@@H](O)[C@H](n6cnc7c(N)ncnc76)O[C@@H]5COP(=O)(O)O[C@H]5[C@@H](O)[C@H](n6ccc(N)nc6=O)O[C@@H]5COP(=O)(O)O[C@H]5[C@@H](O)[C@H](n6ccc(N)nc6=O)O[C@@H]5COP(=O)(O)O[C@H]5[C@@H](O)[C@H](n6cnc7c(N)ncnc76)O[C@@H]5COP(=O)(O)O[C@H]5[C@@H](O)[C@H](n6ccc(N)nc6=O)O[C@@H]5COP(=O)(O)O[C@H]5[C@@H](O)[C@H](n6ccc(N)nc6=O)O[C@@H]5COP(=O)(O)O[C@H]5[C@@H](O)[C@H](n6ccc(=O)[nH]c6=O)O[C@@H]5COP(=O)(O)O[C@@H]5[C@H](O)[C@@H](COP(=O)(O)O[C@H]6[C@@H](O)[C@H](n7ccc(=O)[nH]c7=O)O[C@@H]6COP(=O)(O)O[C@H]6[C@@H](O)[C@H](n7ccc(=O)[nH]c7=O)O[C@@H]6COP(=O)(O)O)O[C@H]5n5cnc6c(=O)[nH]c(N)nc65)O[C@H]4n4cnc5c(=O)[nH]c(N)nc54)O[C@H]3n3cnc4c(=O)[nH]c(N)nc43)O2)c(=O)[nH]c1=O
3 | Active | Active | NCCN(CCN)CCNC(=O)Cc1cn([C@H]2C[C@H](OP(=O)(O)OC[C@H]3O[C@@H](n4cc(CC(=O)NCCN(CCN)CCN)c(=O)[nH]c4=O)C[C@@H]3O)[C@@H](COP(=O)(O)O[C@H]3[C@@H](O)[C@H](n4ccc(N)nc4=O)O[C@@H]3COP(=O)(O)O[C@H]3[C@@H](O)[C@H](n4ccc(N)nc4=O)O[C@@H]3COP(=O)(O)O[C@@H]3[C@H](O)[C@@H](COP(=O)(O)O[C@H]4[C@@H](O)[C@H](n5ccc(=O)[nH]c5=O)O[C@@H]4COP(=O)(O)O[C@H]4[C@@H](O)[C@H](n5ccc(N)nc5=O)O[C@@H]4COP(=O)(O)O[C@H]4[C@@H](O)[C@H](n5cnc6c(N)ncnc65)O[C@@H]4COP(=O)(O)O[C@H]4[C@@H](O)[C@H](n5ccc(N)nc5=O)O[C@@H]4COP(=O)(O)O[C@@H]4[C@H](O)[C@@H](COP(=O)(O)O[C@H]5[C@@H](O)[C@H](n6ccc(N)nc6=O)O[C@@H]5COP(=O)(O)O[C@H]5[C@@H](O)[C@H](n6cnc7c(N)ncnc76)O[C@@H]5COP(=O)(O)O[C@H]5[C@@H](O)[C@H](n6ccc(N)nc6=O)O[C@@H]5COP(=O)(O)O[C@H]5[C@@H](O)[C@H](n6ccc(N)nc6=O)O[C@@H]5COP(=O)(O)O[C@H]5[C@@H](O)[C@H](n6cnc7c(N)ncnc76)O[C@@H]5COP(=O)(O)O[C@H]5[C@@H](O)[C@H](n6ccc(N)nc6=O)O[C@@H]5COP(=O)(O)O[C@H]5[C@@H](O)[C@H](n6ccc(N)nc6=O)O[C@@H]5COP(=O)(O)O[C@H]5[C@@H](O)[C@H](n6ccc(=O)[nH]c6=O)O[C@@H]5COP(=O)(O)O[C@@H]5[C@H](O)[C@@H](COP(=O)(O)O[C@H]6[C@@H](O)[C@H](n7ccc(=O)[nH]c7=O)O[C@@H]6COP(=O)(O)O[C@H]6[C@@H](O)[C@H](n7ccc(=O)[nH]c7=O)O[C@@H]6COP(=O)(O)O)O[C@H]5n5cnc6c(=O)[nH]c(N)nc65)O[C@H]4n4cnc5c(=O)[nH]c(N)nc54)O[C@H]3n3cnc4c(=O)[nH]c(N)nc43)O2)c(=O)[nH]c1=O
4 | Active | Active | Cc1cn([C@H]2C[C@H](OP(=O)(O)OC[C@H]3O[C@@H](n4cc(C)c(=O)[nH]c4=O)C[C@@H]3O)[C@@H](COP(=O)(O)O[C@@H]3[C@H](O)[C@@H](COP(=O)(O)O[C@H]4[C@@H](O)[C@H](n5cnc6c(N)ncnc65)O[C@@H]4COP(=O)(O)O[C@H]4[C@@H](O)[C@H](n5ccc(N)nc5=O)O[C@@H]4COP(=O)(O)O[C@H]4[C@@H](O)[C@H](n5cnc6c(N)ncnc65)O[C@@H]4COP(=O)(O)O[C@@H]4[C@H](O)[C@@H](COP(=O)(O)O[C@@H]5[C@H](O)[C@@H](COP(=O)(O)O[C@H]6[C@@H](O)[C@H](n7ccc(=O)[nH]c7=O)O[C@@H]6COP(=O)(O)O[C@@H]6[C@H](O)[C@@H](COP(=O)(O)O[C@@H]7[C@H](O)[C@@H](COP(=O)(O)O[C@H]8[C@@H](O)[C@H](n9ccc(=O)[nH]c9=O)O[C@@H]8COP(=O)(O)O[C@@H]8[C@H](O)[C@@H](COP(=O)(O)O[C@H]9[C@@H](O)[C@H](n%10ccc(N)nc%10=O)O[C@@H]9COP(=O)(O)O[C@@H]9[C@H](O)[C@@H](COP(=O)(O)O[C@H]%10[C@@H](O)[C@H](n%11ccc(=O)[nH]c%11=O)O[C@@H]%10COP(=O)(O)O[C@@H]%10[C@H](O)[C@@H](COP(=O)(O)O[C@H]%11[C@@H](O)[C@H](n%12cnc%13c(N)ncnc%13%12)O[C@@H]%11COP(=O)(O)O[C@H]%11[C@@H](O)[C@H](n%12ccc(N)nc%12=O)O[C@@H]%11COP(=O)(O)O[C@@H]%11[C@H](O)[C@@H](COP(=O)(O)O[C@H]%12[C@@H](O)[C@H](n%13cnc%14c(=O)[nH]c(N)nc%14%13)O[C@@H]%12COP(=O)(O)O)O[C@H]%11n%11cnc%12c(=O)[nH]c(N)nc%12%11)O[C@H]%10n%10cnc%11c(=O)[nH]c(N)nc%11%10)O[C@H]9n9cnc%10c(=O)[nH]c(N)nc%109)O[C@H]8n8cnc9c(=O)[nH]c(N)nc98)O[C@H]7n7cnc8c(=O)[nH]c(N)nc87)O[C@H]6n6cnc7c(=O)[nH]c(N)nc76)O[C@H]5n5cnc6c(=O)[nH]c(N)nc65)O[C@H]4n4cnc5c(=O)[nH]c(N)nc54)O[C@H]3n3cnc4c(N)ncnc43)O2)c(=O)[nH]c1=O
